# Apaf-1 inh – blocks human Apaf-1 apoptosome activity | reconstituted apoptosome caspase-3 activity, DEVD-Rh110 fluorescence | inhibition, % at 20 µM | hit rate 0.71% among 330,000 | O14727; active = inhibition of at least 40% at 20 µM
#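 System: reconstituted apoptosome with Apaf-1, cytochrome c, caspase-9, procaspase-3, dATP; Signal: Rh110 fluorescence intensity; Schedule: 30 min compound preincubation, 50 min activation, room temperature; Reagent: cytochrome c trigger plus (Z-DEVD)2-Rh110 caspase-3 substrate.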
# MEKK3 PB1 HTS – modulators (inhibitors or enhancers) of MEK5 binding to human MEKK3 PB1 domain | bead-based flow cytometry, Alexa488-MEK5 binding to MEKK3; actives lie on both sides; 0 = blocked by unlabeled MEK5, 100 = vehicle | binding response (% of control), % at 10 µM | hit rate 1.4% among 290,000 | AID 1529 | Q99759;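 active = binding response more than 3 SD above or below the average of its plate-row segment, actives on both sides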;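 note: Alexa488 bead fluorescence after subtracting the streptavidin-only scavenger bead signal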
# Target sequence (Q99759 whole entry, looked up, the tested form may be a part): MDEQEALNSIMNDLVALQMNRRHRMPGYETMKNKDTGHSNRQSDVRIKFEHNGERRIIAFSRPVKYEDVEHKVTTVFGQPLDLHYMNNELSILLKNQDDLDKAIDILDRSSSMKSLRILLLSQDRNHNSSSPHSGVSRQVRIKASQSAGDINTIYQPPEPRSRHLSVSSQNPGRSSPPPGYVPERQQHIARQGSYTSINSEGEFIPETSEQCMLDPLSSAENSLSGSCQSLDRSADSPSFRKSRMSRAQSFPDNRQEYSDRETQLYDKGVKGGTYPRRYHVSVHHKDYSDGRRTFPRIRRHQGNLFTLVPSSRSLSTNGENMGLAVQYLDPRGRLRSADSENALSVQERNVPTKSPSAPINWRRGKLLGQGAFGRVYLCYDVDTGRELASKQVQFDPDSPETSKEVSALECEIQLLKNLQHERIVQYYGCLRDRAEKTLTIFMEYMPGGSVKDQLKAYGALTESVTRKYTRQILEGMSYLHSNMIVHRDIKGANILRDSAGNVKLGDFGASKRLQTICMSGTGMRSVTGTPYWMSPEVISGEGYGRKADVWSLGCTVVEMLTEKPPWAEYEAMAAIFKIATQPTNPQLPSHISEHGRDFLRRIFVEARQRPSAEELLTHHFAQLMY
# MEKK2mut PB1 HTS – signal of MEK5 binding to mutant human MEKK2 PB1 domain; bead flow cytometry, Alexa488-MEK5 binding to MEKK2 mutant; percent response, % at 10 µM; hit rate 0.35% among 290,000; in the data active = percent response above about 24%, passing the limit was not always enough
# UBC13 inh – inhibitors of human UBC13 polyubiquitin chain formation | P61088 | TR-FRET | inhibition, % at 20 µM | hit rate 0.47% among 330,000; in the data active = inhibition above about 45%, passing the limit was not always enough
# MEKK2 WT-MEK5 – raises or lowers MEK5 binding to wildtype human MEKK2 PB1 domain | Q9Y2U5 | bead flow cytometry, Alexa488-MEK5 binding to MEKK2 WT; actives lie on both sides | binding response (% of control), % at 10 µM | hit rate 1.1% among 290,000; in the data active = binding response below about 67% or above about 130%
# UCH37 inh – human UCH37 deubiquitinating enzyme inhibition; purified proteasome/UCH37, Ub-AMC cleavage fluorescence; inhibition, % (test concentration not listed); hit rate 0.33% among 330,000; AID 588478;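 active = mean inhibition over replicate wells above about 20%, limit read from the data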
#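 Material: Human UCH37 enzyme supplied as purified proteasome complex | Schedule: 30 min compound-proteasome preincubation then 25 min substrate reaction, room temperature | Detection: AMC fluorescence from Ub-AMC cleavage, excitation 355 nm, emission 460 nm | Benchmarks: Wells without proteasome as full block, compound-free enzyme plus substrate as uninhibited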
# MEKK2wt confirm – raises or lowers MEK5 binding to wildtype human MEKK2, retest; shares compounds with MEKK3 PB1 HTS; binding response (% of control), % at 10 µM; AID 1892; hit rate 2.4% among 5,900; bead flow cytometry, Alexa488-MEK5 binding to MEKK2 WT; actives lie on both sides; in the data active = binding response below about 16% or above about 210%; inactive = in between
# MEKK2mut confirm – signal of MEK5 binding to mutant human MEKK2, retest | shares compounds with MEKK3 PB1 HTS | bead flow cytometry, Alexa488-MEK5 binding to MEKK2 mutant | percent response, % at 10 µM | hit rate 2% among 5,900 | AID 1893; in the data active = percent response mostly above about 71%, no sharp cut-off; inactive = mostly below about 38%;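 note: higher means compound restores mutant binding toward wildtype level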
# MEKK3 confirm – MEKK3-MEK5 PB1 inhibition, single concentration confirmation | AID 1894 | hit rate 1.8% among 5,900 | binding response (% of control), % at 10 µM | bead flow cytometry, Alexa488-MEK5 binding to MEKK3; active compounds read low | shares compounds with MEKK3 PB1 HTS;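 active = binding response below 72% of control, or above a set upper limit, though filed actives all read lower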;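 note: lower values mean stronger disruption of MEK5 binding to MEKK3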
# Numbers stand for hits; - = inactive; ? = inconclusive; . = no result given; [ ] = remark or other dose. Hits are enriched below; roughly 3% of the tested compounds scored in any of these assays.
SMILES,Apaf-1 inh,MEKK3 PB1 HTS,MEKK2mut PB1 HTS,UBC13 inh,MEKK2 WT-MEK5,UCH37 inh,MEKK2wt confirm,MEKK2mut confirm,MEKK3 confirm
Cc1cc(C)c(-n2c(SCc3nc4ccccc4s3)n[nH]c2=O)c(C)c1,-,130,-,-,-,-,-,-,-
CCN1CCN(S(=O)(=O)c2cccc([N+](=O)[O-])c2)CC1,-,?,-,-,?,-,.,.,.
COc1ccc(NC(=O)CCSCCC(=O)Nc2ccc(OC)cc2OC)c(OC)c1,-,137,-,-,-,-,-,-,-
Cc1ccccc1NC(=O)COC(=O)C1CC2CCCC(C1)C2=O (centres undefined),-,.,.,-,.,-,.,.,.
CN(C)CCNc1nc2sc3c(c2c(=O)n1Cc1ccccc1)CCCCC3,-,-,-,-,149,-,-,-,-
O=C(NC1CC2CCCC(C1)N2C(=S)Nc1ccc(Cl)cc1)C1CC1 (centres undefined),-,-,-,-,-,-,.,.,.
CC1=Nc2ccccc2/C1=C/c1c(N)n2c(S(=O)(=O)C(C)C)nsc2nc1=O,-,-,-,-,-,-,.,.,.
O=C(NC1CCN(Cc2ccccc2)CC1)c1ccccc1OCc1ccccc1,-,-,-,-,-,-,.,.,.
CCN(CC)CCn1c(=O)n(-c2ccc(Cl)cc2)c(=O)c2c3c(sc21)CN(C)CC3,-,-,-,-,-,-,.,.,.
O=C(Nc1ccc2c(c1)CCC2)c1ccccc1F,-,135,-,-,-,-,-,-,-
CC(=O)C(Sc1ncnc2sc3c(c12)CCCC3)C(C)=O,-,-,-,-,-,.,.,.,.
O=C(CC1NCCc2ccccc21)Nc1ccc(Oc2ccccc2)cc1 (centres undefined),-,-,-,-,160,-,-,-,-
O=C(NCCCN1CCCCC1)c1ccc2c(c1)NC(=O)c1ccccc1S2,-,-,-,-,-,-,.,.,.
COc1ccc(C=NNC(=O)c2[nH]c3ccc(Cl)cc3c2-c2ccccc2)c(C(=O)O)c1OC,.,.,.,.,.,-,.,.,.
CCOC(=O)CSc1cc(=O)n(CC)c2ccccc12,-,129.0,-,-,-,-,-,-,-
CN(C)c1ccc(/C=C/c2ccc3c4ccccc4ccc3[n+]2-c2ccccc2)cc1,.,18[inhibitor],-,.,41,-,-,-,-
Cc1cccc(C)c1NC(=O)C1CSC2(C)CCC(=O)N12 (centres undefined),-,.,.,-,.,-,.,.,.
COc1ccc(OC)c(CCNC(=O)CCc2cn(C)c3ccccc23)c1,-,-,-,-,-,-,.,.,.
CNS(=O)(=O)c1cccc(C(=O)NCC2(N3CCOCC3)CCCCC2)c1,-,-,-,-,-,-,.,.,.
CNC(=O)c1c(NC(=O)CCS(=O)(=O)c2ccc(F)cc2)sc(C)c1C,-,.,.,-,.,.,.,.,.
CNC(=O)c1cc2cc(Cc3ccccc3Cl)ccc2oc1=O,-,-,-,-,-,-,.,.,.
COc1ccc(/C=N/NC(=O)c2ccncc2)cc1OC,-,-,-,-,-,.,.,.,.
c1ccc(C2c3c(ccc4ccccc34)Oc3ncn4nc(-c5ccco5)nc4c32)cc1 (centres undefined),-,-,-,-,-,-,.,.,.
O=C(CC1CCCCC1)NCc1ccccn1,-,122.0,-,-,-,-,-,-,-
COCc1cc(C)nc(SCC(=O)Nc2ccccc2N2CCOCC2)c1C#N,-,-,-,-,-,-,.,.,.
CC(=O)Nc1cccc(C(=O)Oc2cccc(C)c2)c1O,-,9.0[inhibitor],-,-,16[inhibitor],-,-,-,-

# Bioassay records: PubChem, several laboratories
